Assay outcomes (PubChem BioAssay)
Most compounds without a hit are left out; they make up all but 1.5% or so of the library.
C2C12 statin: suppression of simvastatin myotoxicity; 0.78% of 330,000 active; rescue of ATP level, % at 7.49 µM; C2C12 myotubes + simvastatin, ATP luminescence, 48 h; scaled: DMSO 0, geranylgeraniol control 100;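 active = mean ATP rescue above about 67%, or every replicate alone reaching that limit, limit read from the data, passing the limit was not always enough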;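 note: myotubes were challenged with 10 µM simvastatin during compound exposure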
SUMO Mot1 rescue: SUMOylation pathway inhibition by Mot1-301 growth rescue | S. cerevisiae Mot1-301 growth rescue, ATP luminescence, 38.5C; percent above DMSO median, 100 means doubled | growth rescue, % at 18.8 µM | 1% of 320,000 active;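 active = every valid replicate shows activation above 250% relative to neutral control wells; inactive = the rest, any valid replicate at or below 250%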;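 note: OY570 slx delta 5 strain wells were the positive control but not used for scaling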
Cneo AK release: Cryptococcus neoformans lysis via adenylate kinase release. 0.2% of 360,000 active. lysis activity, % at 15 µM. C. neoformans lysis, adenylate kinase release luminescence, 4 h; normalised: neutral wells 0, clomiphene wells 100. AID 651654;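 active = mean lysis activity across replicates of at least 80%, whatever share of replicates individually reach that level; inactive = mean lysis activity below 80%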
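Material: C. neoformans cells | Amount: Yeast cell density of 5 × 10^6 cells/mL | Medium: Fresh YPD growth medium | Dosing: Single dose | Times: Static 4 h at 37 °C with compound, 1 h detection | Detection: AK luminescence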
Yeast Mot1 SUMO: SUMO pathway inhibitors in yeast Mot1-301 growth; shares compounds with SUMO Mot1 rescue; S. cerevisiae Mot1-301 galactose growth, ATP luminescence, 24 h; -100 = growth of slx-deleted rescue strain; growth activity, percent, % at 42 µM; 2,300 tested, under 10 active; AID 493004;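 active = Signal drops as the depositor expects, and the fitted half-maximal dose is no more than ten times the top valid tested dose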;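 note: more negative values mean stronger growth rescue toward the control strain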
Active calls of the source: *; . = not tested or not shown; + = active, no number.

SMILES	C2C12 statin	SUMO Mot1 rescue	Cneo AK release	Yeast Mot1 SUMO
COc1ccc(C(=O)Sc2ccc(Cl)cc2)cc1OC	12	+	2	0
Cc1ccc(-c2nc(CS(=O)(=O)CC(=O)NC3CCCCC3C)c(C)o2)cc1 (configuration not stated)	-1	699*	1	1
COc1cccc(-c2ccc3c(c2)O[C@H](CN(C)C(=O)C2CC2)[C@H](C)CN([C@@H](C)CO)S3(=O)=O)c1	32	.	-3	.
Cc1cccc(N2CCN(c3cc(C)nc4nnnn34)CC2C)c1 (configuration not stated)	.	3	.	.
CNC(=O)COC(=O)c1ccccc1NC(=O)c1ccco1	3	-11	4	.
COc1ccccc1C(=O)COC(=O)CNC(=O)c1ccc(Br)o1	1	269	5	.
O=C(CSc1n[nH]c(=O)[nH]c1=O)Nc1ccc(SC(F)F)cc1	0	-2	-3	.
O=C(c1ccc([N+](=O)[O-])o1)N1CCCCCC1	5	-1	1	.
CC(C)C#Cc1cnc2c(c1)C(=O)N([C@H](C)CO)C[C@@H](C)[C@H](CN(C)S(=O)(=O)c1cn(C)cn1)O2	-7	.	0	.
O=C(C[C@@H]1C[C@H]2c3cc(NC(=O)C4CCOCC4)ccc3O[C@H]2[C@H](CO)O1)NCCc1ccccc1	5	.	-7	.
CCOC(=O)NNC(=O)CCn1c2c(c3ccccc31)CCCC2	.	960*	.	0
C[C@@H]1CN([C@@H](C)CO)C(=O)c2ccccc2-c2ccccc2CO[C@@H]1CN(C)Cc1ccc2c(c1)OCO2	-2	.	-1	.
CC1(C)N=C(c2ccccc2)C(=O)N1	.	-22	0	.
O=C1C2CC=C(Cl)CC2C(=O)N1c1ncn[nH]1 (configuration not stated)	.	570*	-1	0
O=C(CSc1nnc(-c2ccc(Br)cc2)o1)Nc1cccc(C(=O)O)c1	-7	-22	-1	.
COc1ccc(OC)c(CN2CCN(Cc3ccc(OC)c(OC)c3OC)CC2)c1	-2	.	0	.
COc1ccc(S(=O)(=O)Nc2ccc3c(c2)C(=O)N([C@H](C)CO)C[C@@H](C)[C@@H](CN(C)C(=O)Nc2cccc4ccccc24)OCCCC[C@@H](C)O3)cc1	20	.	2	.
C[C@H]1CCCCO[C@H](CN(C)C(=O)C2CCCCC2)[C@@H](C)CN([C@@H](C)CO)C(=O)c2cc(N(C)C)ccc2O1	27	.	.	.
CCOC(=O)c1nc(Nc2ccccc2CC)c2ccccc2n1	-10	996*	0	0
O=C(c1ccc(F)cc1)N1CCCCN2[C@H](CO)[C@@H](c3ccc(-c4ccc(F)cc4)cc3)[C@H]2C1	.	.	3	.
COc1cc(/C=C(\C#N)c2nc3ccc(C)cc3[nH]2)c([N+](=O)[O-])cc1OC	57	3	0	.
COc1ccc(-c2nc(C#N)c(NC(C)c3ccccc3)o2)cc1OC (configuration not stated)	35	417*	4	1
CO[C@H]1CN(C)C(=O)c2ccc(NC(=O)NC(C)C)cc2OC[C@@H](C)N(Cc2cncnc2)C[C@@H]1C	8	.	.	.
CCOC(=O)c1c(C)[nH]c(O)c1C=Nc1ccccc1	7	883*	0	0
COC(=O)c1cccc(NC(=O)c2ccc[n+]([O-])c2)c1	0	561*	-2	0
SMILES	C2C12 statin	SUMO Mot1 rescue	Cneo AK release	Yeast Mot1 SUMO
CN(C[C@@H]1N[C@H](CO)[C@@H]1c1ccc(-c2cccc(F)c2)cc1)S(C)(=O)=O	0	.	0	.
O=C(Nc1cnn(Cc2ccc(Cl)cc2)c1)c1ccc([N+](=O)[O-])cc1	.	390*	0	1
O=C(NCCc1ccccc1)[C@@H]1[C@@H](CO)[C@@H]2Cn3c(cccc3=O)[C@H]1N2C(=O)C1CC1	5	.	-4	.
C/C(CC(=O)Nc1cccc(Cl)c1Cl)=N\NC(=O)c1ccccc1C	.	452*	.	0
CCn1c(SC(=O)NC2CCCCC2)nnc1-c1cccs1	-11	525*	-5	0
CCCn1c(SCC(=O)Nc2ccc(NC(=O)CC)cc2)nc2c1c(=O)n(C)c(=O)n2C	-5	70	4	.
O=C(Nc1ccccn1)c1ccc2c(c1)OCO2	.	-28	2	.
O=C(Cc1ccccn1)NCC[C@H]1CC[C@@H](NC(=O)CN2CCOCC2)[C@H](CO)O1	-1	.	-1	.
C[C@@H]1CN([C@H](C)CO)C(=O)c2cc(C#CC(C)(C)O)cnc2O[C@H]1CN(C)Cc1ccccn1	25	.	-6	.
CC1(C)CC(=O)C(CC2CCCCC2=O)C(=O)C1 (configuration not stated)	3	575*	1	0
C/C=C/c1ccc2c(c1)O[C@@H](CN(C)C(=O)C1CCCCC1)[C@@H](C)CN([C@@H](C)CO)S2(=O)=O	-6	.	.	.
CC(C)NC(=O)Nc1ccc2c(c1)CC(=O)N([C@@H](C)CO)C[C@@H](C)[C@H](CN(C)S(=O)(=O)c1ccc(Cl)cc1)O2	8	.	1	.
COc1cc([N+](=O)[O-])cc(/C=N/NC(=O)c2cc(C)nc3ccccc23)c1O	.	758*	.	1
NC(=O)[C@H]1[C@@H]2C(=O)O[C@@H](c3ccccc3)[C@@H](c3ccccc3)N2[C@@H](c2ccc(O)cc2)[C@]12C(=O)Nc1ccc(C#CC3(O)CCCCCC3)cc12	.	.	50	.
COc1ccc(S(=O)(=O)N(C)C[C@@H]2OCCCC[C@@H](C)Oc3ccc(NC(=O)Nc4cccc5ccccc45)cc3C(=O)N([C@@H](C)CO)C[C@@H]2C)cc1	.	.	1	.
C[C@H]1CN([C@@H](C)CO)C(=O)c2cccc(NS(=O)(=O)c3cn(C)cn3)c2O[C@H]1CN(C)Cc1ccncc1	2	.	-3	.
CCCNC(=O)Nc1ccc2c(c1)C(=O)N(C)C[C@H](OC)[C@H](C)CN(C(=O)CC)[C@@H](C)CO2	5	.	0	.
CCn1cc(C(=O)NCCc2ccccc2)c(=O)c2cc(F)c(N3CCN(C)CC3)cc21	-30	17	0	.
CC/C(=N\NC(=O)c1nnn(-c2nonc2N)c1-c1cccs1)c1ccccc1	-8	371*	-1	1
NC(=O)c1ccccc1NC(=O)c1ccc2c(c1)OCO2	-24	700*	-4	-1
COc1ccc(CN2C[C@@H](C)[C@@H](OC)CN(C)C(=O)c3cc(NC(C)=O)ccc3OC[C@H]2C)cc1	0	.	4	.
CC1=C(C(=O)N2CCOCC2)C(c2ccc(O)cc2)NC(=S)N1 (configuration not stated)	.	583*	.	0
